The results in this text go back to ChEMBL document CHEMBL4513216, “Probing the Open Global Health Chemical Diversity Library for Multistage-Active Starting Points for Next-Generation Antimalarials” (ACS Infect Dis, 2020).

This data set in a line: Toxicity liver stage against HepG2, at 10uM. In kind it is cell-based. On the set-up: test concentration 10 uM, cell line HepG2-A16-CD81EGFP. The following applies: human, HepG2-A16-CD81EGFP cells; read-out: INHIBITION
The essentials: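 Uninfected HepG2-A16-CD81EGFP cells, 3 × 10^3 per well, 1536-well, plated on prespotted compound at 10 μM final, parasite-free screening media added to match infected plates; puromycin 10 μM positive, DMSO 0.5% negative; run in parallel with 48 h PbLuc assay at 37 °C, 5% CO2; viability by CellTiter-Glo luminescence, normalized to controls.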
Regarding `COCCCNC(=O)NCc1cccn1Cc1ccccc1C`, the cytotoxicity at 10 µM stood at 2.88%.

For `Cc1n[nH]c2c1C(c1ccc(Br)cc1)SCC(=O)N2` (stereo not given), the cytotoxicity at 10 µM turned out to be 6.5%.

With `COc1ccc(NC(=O)CCNc2ncccn2)cn1`, the cytotoxicity at 10 µM is -48.4%.

In the case of `Cc1cc(NCc2ccco2)nc2[nH]nc(N)c12`, the cytotoxicity at 10 µM is -43.6%.

Turning to `Cc1nn(-c2ncccn2)c2c1C(c1cnn(C)c1)SCC(=O)N2` (stereo not given), the cytotoxicity at 10 µM is -45%.

Turning to `Cc1nn2c(-c3snnc3C)nnc2s1`, the cytotoxicity at 10 µM is -4.19%.

As to `O=C(NC1CCCc2c1[nH]c1ccc(F)cc21)c1n[nH]c2c1CCC2` (stereo not given), the cytotoxicity at 10 µM came out at 51.7%.

In the case of `CN(C)C(=O)c1cnn2c1OCCC2`, the cytotoxicity at 10 µM was -6.59%.

Turning to `Cc1noc(CNC(=O)C2CSCCC(=O)N2)n1` (stereo not given), the cytotoxicity at 10 µM came out at 2.42%.

With `Cc1cnc2n(c1=O)CC(C(=O)Nc1ccon1)CS2` (stereo not given), the cytotoxicity at 10 µM is 0.595%.

On to `CS(=O)(=O)N1C[C@H](C(=O)Nc2cnccn2)C[C@H]2OCC[C@H]21`, for which the cytotoxicity at 10 µM came out at 10.7%.

Regarding `CN1C(=O)CC[C@@H]2[C@H]1CCN2S(=O)(=O)Cc1ccccc1`, the cytotoxicity at 10 µM was -5.73%.

As to `CC(C)Nc1nc(N2CCCC2)nc2c1CN(C(C)C)CC2`, the cytotoxicity at 10 µM came to 2.06%.

In the case of `CCn1nnc(NCc2cc(Br)cc(Br)c2OC)n1`, the cytotoxicity at 10 µM is 13.3%.

For the compound `COc1ccc(C(=O)Nc2c(C(=O)N(C)C)nn(C)c2C)cc1`, the cytotoxicity at 10 µM stood at 6.03%.

For `Cc1cc2nc(O)c(O)nc2cc1S(=O)(=O)NC1CC1`, the cytotoxicity at 10 µM amounted to 9.43%.

As to `Cc1nc(O)cc([C@@H]2CN(C(=O)C3CC3)C[C@H]2c2ccccc2F)n1`, the cytotoxicity at 10 µM came out at 4.95%.

`Cc1cccc(C2(O)CCN(Cc3ccccc3N3CCCC3)CC2)c1`: the cytotoxicity at 10 µM was 10.6%.

In the case of `Oc1nc(N2CCCC2)nc2c1CCN(Cc1ccsc1)CC2`, the cytotoxicity at 10 µM was -12%.

As to `Cc1noc(C)c1-c1ccc(C2CCCN2C(=O)c2ccncn2)nc1` (stereo not given), the cytotoxicity at 10 µM was -4.45%.

Take `Cc1nc(N)sc1C(=O)N1Cc2ccccc2OC2(CCOCC2)C1`: the cytotoxicity at 10 µM was -24.6%.

Consider `Cc1cc(-c2cnc(NC3CCCCC3)nc2-c2ccco2)on1`, for which the cytotoxicity at 10 µM was -16.4%.

For `CC(=O)Nc1nc(C2CCN(C(=O)c3cccnc3)CC2)cs1`, the cytotoxicity at 10 µM was -2.47%.

Take `Cc1cc(C)cc(-c2ccc(CC3(C(=O)O)CCOCC3)cc2)c1`: the cytotoxicity at 10 µM stood at 4.81%.

For the compound `N#CCCN(Cc1ccccn1)C(=O)c1cccc(CN2CCCC2)c1`, the cytotoxicity at 10 µM came out at 4.93%.

As for `CC(C)C(CNC(=O)CCn1cncn1)N1CCc2ccccc2C1` (stereo not given), the cytotoxicity at 10 µM is -162%.

For `CC(=O)N1CC(C)CN(C(=O)c2cnccn2)c2ccccc21` (stereo not given), the cytotoxicity at 10 µM worked out at 3.82%.

As to `N#Cc1cccc(NC(=O)N[C@H](CO)Cc2ccc(O)cc2)c1`, the cytotoxicity at 10 µM was 0.597%.

Regarding `COc1cc(Cl)ccc1CNC(=O)N(C)C(C)CS(C)(=O)=O` (stereo not given), the cytotoxicity at 10 µM was -50.1%.

Turning to `CCOc1ccc(Br)cc1S(=O)(=O)N(CC)Cc1ccc(N(C)C)cc1`, the cytotoxicity at 10 µM is 14.1%.

Turning to `CNC(=O)c1sccc1S(=O)(=O)Nc1ccc(C)cc1`, the cytotoxicity at 10 µM turned out to be 11.4%.

Take `CCSCc1cccc(NCc2cccnc2)c1`: the cytotoxicity at 10 µM is -1.32%.

In the case of `CCC(=O)Nc1ncn(Cc2cccnc2)n1`, the cytotoxicity at 10 µM is -11.3%.

For the compound `CN(Cc1cccc(C(N)=O)c1)c1ncc(C#N)cc1Cl`, the cytotoxicity at 10 µM worked out at 8.36%.

Consider `C[C@H]1CN(C(=O)c2cccc(F)c2Cl)CCN1S(C)(=O)=O`, for which the cytotoxicity at 10 µM was -13.5%.

For `CC(C)C1CN(C(=O)c2ccccc2)CCS1` (stereo not given), the cytotoxicity at 10 µM was 1.62%.

With `CN(C)C(=O)Cc1nc(CN2CCCC2Cn2cncn2)cs1` (stereo not given), the cytotoxicity at 10 µM turned out to be 8.58%.

Take `Cc1csc(N2CCN(Cc3cccnc3)CC2C)n1` (stereo not given): the cytotoxicity at 10 µM turned out to be 11.2%.

`CCC(CNC1CCN(C(C)=O)CC1)Oc1cccc(C)c1` (stereo not given): the cytotoxicity at 10 µM was determined as 6.42%.

Consider `CC(NCc1cnc(C2CCC2)s1)c1ccc(-n2cncn2)cc1` (stereo not given), for which the cytotoxicity at 10 µM worked out at 1.44%.

Turning to `CC(=O)NCCCNCc1c(C)nn(CC(C)C)c1N(C)C`, the cytotoxicity at 10 µM stood at 6.47%.

For the compound `CCOCCN1CCCC1CS(N)(=O)=O` (stereo not given), the cytotoxicity at 10 µM amounted to 14.3%.

In the case of `CC(O)(CNC(=O)c1cccnc1-n1cccn1)c1ccsc1` (stereo not given), the cytotoxicity at 10 µM is 2.38%.

Regarding `O=C(CCN1CCc2[nH]nc(C(F)(F)F)c2C1)Nc1ccccc1`, the cytotoxicity at 10 µM was -1.2%.

For `CC(C)(C)c1ncc(CNc2ccccc2Cn2cncn2)s1`, the cytotoxicity at 10 µM was found to be 48.7%.

Take `CCOCC(=O)Nc1ncn(Cc2cccc(Br)c2)n1`: the cytotoxicity at 10 µM was -5.53%.

Take `CC1(C)CN(Cc2csc(CS(C)(=O)=O)n2)Cc2ccccc21`: the cytotoxicity at 10 µM is 6.38%.

As for `COCCN1CC[C@]2(CN(C(=O)c3ccc[nH]3)C[C@H]2C)C1=O`, the cytotoxicity at 10 µM was found to be 2.53%.

Regarding `O=C(NCCN1CCCC1)c1cc2c(s1)CCN2c1ncccn1`, the cytotoxicity at 10 µM was -108%.

`Cc1csc(NC(=O)[C@@H]2C[C@H]3[C@H](CCN3S(C)(=O)=O)O2)n1`: the cytotoxicity at 10 µM was 1.64%.

With `CN(C)C(=O)[C@H]1CCS(=O)(=O)[C@@H]2CN(c3ncccn3)C[C@H]12`, the cytotoxicity at 10 µM was -103%.

Regarding `CN(C)CC(=O)N1CCC2(CC1)COCCN(Cc1ccncc1)C2`, the cytotoxicity at 10 µM was -80.8%.

For `CCc1ccccc1OC1CN(C(=O)c2ccnc(OC)c2)C1`, the cytotoxicity at 10 µM was determined as 32.8%.

For `Cc1n[nH]c(C)c1Sc1ccccc1NC(=O)N1CCN(C)CC1`, the cytotoxicity at 10 µM is -12.9%.

Turning to `Cc1ncc(CC(=O)N2CCCCC2CCN2CCCC2)c(=O)[nH]1` (stereo not given), the cytotoxicity at 10 µM was -9.2%.

Turning to `CC(C)(C)c1cn(C2CCN(C(=O)c3cnccn3)CC2)nn1`, the cytotoxicity at 10 µM is 14%.

Turning to `N[C@H]1CN(C(=O)c2ccc(Cl)cc2O)C[C@@H]1C1CC1`, the cytotoxicity at 10 µM was -44.7%.

With `Cn1ncc2c1NC(=O)CC2c1cc2c(cc1Cl)OCO2` (stereo not given), the cytotoxicity at 10 µM worked out at 55.6%.

On to `COc1nc2c(cc1C(=O)N1CC[C@H](CO)[C@@H](O)C1)CCC2`, for which the cytotoxicity at 10 µM was -42.4%.

Consider `CCOC(=O)CC(C)Nc1nc(C2CCCC2)nc2c1cnn2C` (stereo not given), for which the cytotoxicity at 10 µM was -43.1%.

In the case of `Cc1cnc(NCc2cnn(C)c2)nc1-c1cnn(C)c1`, the cytotoxicity at 10 µM was found to be 52.1%.

Take `CCc1ccc(CN(Cc2ccco2)C(C)C(C)C)nc1` (stereo not given): the cytotoxicity at 10 µM was -13.5%.

As to `Cn1ncc2c(NC3CCSC3)nc(-c3ccncc3)nc21` (stereo not given), the cytotoxicity at 10 µM was found to be 21.6%.

For the compound `Cc1nc(CC2CCN(Cc3ccc(CCC(C)(C)O)cc3)CC2)no1`, the cytotoxicity at 10 µM is -0.94%.

As for `N#Cc1cnc(N2Cc3cnn(Cc4ccc(F)cc4)c3C2)nc1N`, the cytotoxicity at 10 µM amounted to 4.84%.

For the compound `O=C1N(CCO)CCCC12CCN(Cc1nnc(C3CC3)o1)C2` (stereo not given), the cytotoxicity at 10 µM was 5.27%.

With `Cc1nc(CCNC(=O)CC2CCN(C(C)C)CC2)sc1Cl`, the cytotoxicity at 10 µM was -194%.

For the compound `CCc1nnc(CNC2CCN(c3ncnc4c(C)csc34)CC2)s1`, the cytotoxicity at 10 µM amounted to 10.5%.

For `CCc1ncc2c(n1)CN(C(=O)c1c(C)[nH]c3c1C(=O)CCC3)C2`, the cytotoxicity at 10 µM is -45.8%.

In the case of `Cc1nc(-n2cnnc2)ccc1-c1cccc2c1CCNC2`, the cytotoxicity at 10 µM is 12.2%.

Consider `OC1(CN2CCCC2)CCCN(Cc2cnc(-c3ccco3)nc2)C1` (stereo not given), for which the cytotoxicity at 10 µM was -6.84%.

As to `NCC1CCN(c2cnn(CCCn3cccn3)c(=O)c2)CC1`, the cytotoxicity at 10 µM is -52.8%.

Consider `O=C(c1ccc(=O)[nH]c1)N1CCc2c(nc(-c3cccnc3)[nH]c2=O)C1`, for which the cytotoxicity at 10 µM is 9.84%.

For `CC(C)c1cc(N2CCC(NS(C)(=O)=O)CC2)n2nccc2n1`, the cytotoxicity at 10 µM came out at 0.324%.

On to `Cc1nn2c(N3CCC(C(N)=O)CC3)cc(-c3ccccc3)nc2c1C`, for which the cytotoxicity at 10 µM was -2.83%.

With `CC(=O)Nc1ncc(S(=O)(=O)N2CCC(C)CC2)s1`, the cytotoxicity at 10 µM was determined as 14.8%.

With `CCC[C@H]1CN(Cc2cc(C#N)n(C)c2C)C[C@@H]1NS(=O)(=O)CC`, the cytotoxicity at 10 µM was -153%.

Regarding `COc1ccccc1OCCCN(C)c1cc(C)nc(N)n1`, the cytotoxicity at 10 µM is 1.39%.

`CCCC(C)CN1CCC(n2cc(C3CCCC3)nn2)CC1` (stereo not given): the cytotoxicity at 10 µM was 14.2%.

Turning to `CSCc1ccc(C(=O)NCCCNc2ccc(C(F)(F)F)cn2)cc1`, the cytotoxicity at 10 µM was determined as 3.84%.

`CC(C)CCc1nc(CNCC2CCCN2c2cccnn2)cs1` (stereo not given): the cytotoxicity at 10 µM is -10.7%.

Turning to `COc1ccc(OCC(=O)NS(=O)(=O)c2ccc(Br)s2)cc1`, the cytotoxicity at 10 µM was -0.383%.

For `Cc1cccc(-n2ncc(C(=O)N3CCn4c(C)nnc4C3)c2C)c1`, the cytotoxicity at 10 µM was 2.14%.

In the case of `Cc1cc(S(=O)(=O)N2CCc3ccc(F)cc32)cc(C(=O)O)c1C`, the cytotoxicity at 10 µM was 3.2%.

Regarding `CCn1cnnc1CNC(=O)N1CCC(C(=O)NC)CC1`, the cytotoxicity at 10 µM turned out to be 2.65%.

On to `O[C@@]1(c2ccccn2)CC[C@H]2CN(Cc3cccc(Cl)c3Cl)C[C@H]21`, for which the cytotoxicity at 10 µM worked out at 0.256%.

For the compound `O=C(NCCc1cccs1)[C@]12COC[C@H]1CN(C1CCOCC1)C2`, the cytotoxicity at 10 µM was -116%.

`O=C(NC1CC1)N1CCc2ccc(=O)n(CCN3CCCC3)c2CC1`: the cytotoxicity at 10 µM was -0.603%.

On to `Cc1nnc(N2CC[C@H]3C[C@@H](C(=O)NC4CCCC4)O[C@H]3C2)s1`, for which the cytotoxicity at 10 µM turned out to be 6.69%.

Turning to `Cn1cc(CN2CC[C@@H]3[C@@H]2CCN3Cc2ccc3c(c2)OCO3)cn1`, the cytotoxicity at 10 µM was -3.63%.

Regarding `O=C(NC1CC(F)(F)C1)[C@]12COC[C@H]1CN(Cc1ccccc1)C2`, the cytotoxicity at 10 µM is -108%.

Consider `Cc1ccc(CN2CC[C@H]3OCC[C@@H](C(=O)N4CCCCO4)[C@@H]3C2)o1`, for which the cytotoxicity at 10 µM came to 3.54%.

For the compound `O=C(CC1CCCC1)N1C[C@@H]2CCN(c3cccnc3)C[C@@H]2C1`, the cytotoxicity at 10 µM came out at 4.24%.

With `O=C(Nc1cccnc1)C1Cc2nc(-c3ccsc3)sc2N1CC1CC1` (stereo not given), the cytotoxicity at 10 µM came to 14.5%.

Regarding `COc1cccc(-c2cccc(CN3C[C@H]4CC[C@@H](C3)N(C)C4=O)c2)c1`, the cytotoxicity at 10 µM stood at 6.98%.
